# Measured values as given in ChEMBL document CHEMBL1157616, “Identification of 2-anilino-9-methoxy-5,7-dihydro-6H-pyrimido[5,4-d][1]benzazepin-6-ones as dual PLK1/VEGF-R2 kinase inhibitor chemotypes by structure-based lead generation” (J Med Chem, 2010).
# pIC50: −log10 of the molar value. Active and inactive are the calls of the source.
# Tests used:
# [1] = molecular target: T1, Vascular endothelial growth factor receptor 2 (Homo sapiens, UniProt P35968); experiment: Inhibition of VEGFR2 assessed as [33Pi] incorporation by microplate scintillation counting in presence of 1 uM ATP
# Method in brief: (§1)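 Substrates: Poly(Glu,Tyr)4:1 for VEGFR2; Poly(Glu,Tyr) or Poly(Ala,Glu,Lys,Tyr) for INS-R; RBER-CHKtide or casein for PLK1. Incubated 30 °C, 80 min, stopped with 2% H3PO4. Singlicate; activity referenced to no-enzyme and no-inhibitor controls.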
# [2] = molecular target: T2, Serine/threonine-protein kinase PLK1 (Homo sapiens, UniProt P53350); experiment: Inhibition of PLK1 assessed as [33Pi] incorporation by microplate scintillation counting in presence of 1 uM ATP
# Insulin receptor [3] = molecular target: T3, Insulin receptor (Homo sapiens, UniProt P06213); experiment: Inhibition of INSR assessed as [33Pi] incorporation by microplate scintillation counting in presence of 1 uM ATP; method in brief: as §1
# [4] = molecular target: T1, Vascular endothelial growth factor receptor 2; experiment: Inhibition of VEGFR2 in HUE cells assessed as inhibition of VEGF-induced autophosphorylation treated for 90 mins before VEGF challenge by ELISA; assay type: cell-based
# HUVEC = experiment: Inhibition of angiogenesis in HUVEC assessed as inhibition of VEGF-induced sprout growth from cellular spheroids after 24 hrs; assay type: functional, cell-based; conditions: Homo sapiens
# Method in brief: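 Spheroids of 500 primary HUVEC formed overnight in hanging drops, then embedded in collagen gel. Compound added with VEGF-A at 25 ng/mL final, incubated 37 °C for 24 h, then fixed in 4% paraformaldehyde. Cumulative sprout length measured by image analysis; the mean of 10 random spheroids counts as one data point. IC50 from curve fitting.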
# IGROV-1 = experiment: Growth inhibition of human IGROV1 cells after 48 hrs by sulforhodamine B assay; assay type: functional; conditions: IGROV-1, 48 h
# Method in brief: (§2)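 NCI SRB assay with five drug concentrations, top concentration 100 μM, 48 h exposure at 37 °C in RPMI 1640/5% FBS. GI50 is the concentration giving [(Ti−Tz)/(C−Tz)]×100 = 50. Values are means of two independent runs on different dates, each run in duplicate.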
# CAKI-1 = experiment: Growth inhibition of human Caki1 cells after 48 hrs by sulforhodamine B assay; assay type: functional; conditions: CAKI-1, 48 h; method in brief: as §2
# UACC-257 = experiment: Growth inhibition of human UACC257 cells after 48 hrs by sulforhodamine B assay; assay type: functional; conditions: UACC-257, 48 h; method in brief: as §2
# NCI60 = experiment: Antiproliferative activity against human NCI60 cells at 10 uM after 48 hrs by sulforhodamine B assay; assay type: functional, cell-based
# Method in brief: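 NCI 60-cell-line prescreen with compound given once at 10 μM. Cells grown in RPMI 1640 with 5% FBS and 2 mM L-glutamine, plated 24 h before dosing, then exposed 48 h at 37 °C. Fixed with cold TCA, stained with SRB, absorbance read at 515 nm, and percent growth taken relative to time-zero and control wells.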
# [5] = molecular target: T1, Vascular endothelial growth factor receptor 2; experiment: Inhibition of VEGFR2 assessed as [33Pi] incorporation at 10 uM by microplate scintillation counting in presence of 1 uM ATP; method in brief: as §1
# [6] = molecular target: T2, Serine/threonine-protein kinase PLK1; experiment: Inhibition of PLK1 assessed as [33Pi] incorporation at 10 uM by microplate scintillation counting in presence of 1 uM ATP; method in brief: as §1
# Insulin receptor [7] = molecular target: T3, Insulin receptor; experiment: Inhibition of INSR assessed as [33Pi] incorporation at 10 uM by microplate scintillation counting in presence of 1 uM ATP; method in brief: as §1
# [8] = molecular target: T1, Vascular endothelial growth factor receptor 2; conditions: HUE, 10 uM
# T1 sequence (P35968 whole entry): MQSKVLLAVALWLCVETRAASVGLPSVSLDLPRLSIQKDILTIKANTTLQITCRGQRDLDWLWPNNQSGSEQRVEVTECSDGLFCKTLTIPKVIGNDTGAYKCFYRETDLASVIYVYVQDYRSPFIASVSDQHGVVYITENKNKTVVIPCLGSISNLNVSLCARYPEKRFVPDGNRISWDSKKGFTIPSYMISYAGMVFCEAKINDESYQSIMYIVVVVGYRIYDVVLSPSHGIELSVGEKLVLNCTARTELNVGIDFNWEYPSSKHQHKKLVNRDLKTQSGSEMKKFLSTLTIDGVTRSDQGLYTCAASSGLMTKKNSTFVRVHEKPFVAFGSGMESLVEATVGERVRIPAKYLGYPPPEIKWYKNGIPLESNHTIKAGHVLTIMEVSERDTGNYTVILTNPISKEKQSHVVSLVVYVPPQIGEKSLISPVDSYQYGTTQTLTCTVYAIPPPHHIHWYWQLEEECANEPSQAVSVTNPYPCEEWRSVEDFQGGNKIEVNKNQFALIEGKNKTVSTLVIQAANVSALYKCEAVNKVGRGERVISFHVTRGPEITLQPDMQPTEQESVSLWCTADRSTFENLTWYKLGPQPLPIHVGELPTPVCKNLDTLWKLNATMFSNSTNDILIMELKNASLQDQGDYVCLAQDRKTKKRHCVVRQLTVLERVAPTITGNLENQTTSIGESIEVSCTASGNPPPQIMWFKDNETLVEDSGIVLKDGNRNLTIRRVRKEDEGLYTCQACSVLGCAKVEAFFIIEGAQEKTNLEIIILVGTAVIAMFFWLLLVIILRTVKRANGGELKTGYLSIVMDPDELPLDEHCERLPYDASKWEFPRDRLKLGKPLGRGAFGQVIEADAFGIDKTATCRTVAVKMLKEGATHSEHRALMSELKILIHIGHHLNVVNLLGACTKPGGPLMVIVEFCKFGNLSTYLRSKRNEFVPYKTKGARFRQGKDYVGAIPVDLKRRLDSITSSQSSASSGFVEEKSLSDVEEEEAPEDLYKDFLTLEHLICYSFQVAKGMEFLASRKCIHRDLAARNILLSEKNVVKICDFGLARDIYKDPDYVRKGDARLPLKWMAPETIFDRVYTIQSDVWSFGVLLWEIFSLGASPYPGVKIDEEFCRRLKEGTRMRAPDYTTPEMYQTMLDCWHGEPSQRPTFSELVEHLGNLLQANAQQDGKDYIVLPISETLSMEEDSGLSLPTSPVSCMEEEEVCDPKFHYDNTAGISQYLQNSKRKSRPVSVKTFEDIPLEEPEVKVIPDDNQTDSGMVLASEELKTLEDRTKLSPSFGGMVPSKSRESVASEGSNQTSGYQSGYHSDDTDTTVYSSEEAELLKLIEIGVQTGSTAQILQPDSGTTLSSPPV
# T3 sequence (P06213 28-758 limits assumed): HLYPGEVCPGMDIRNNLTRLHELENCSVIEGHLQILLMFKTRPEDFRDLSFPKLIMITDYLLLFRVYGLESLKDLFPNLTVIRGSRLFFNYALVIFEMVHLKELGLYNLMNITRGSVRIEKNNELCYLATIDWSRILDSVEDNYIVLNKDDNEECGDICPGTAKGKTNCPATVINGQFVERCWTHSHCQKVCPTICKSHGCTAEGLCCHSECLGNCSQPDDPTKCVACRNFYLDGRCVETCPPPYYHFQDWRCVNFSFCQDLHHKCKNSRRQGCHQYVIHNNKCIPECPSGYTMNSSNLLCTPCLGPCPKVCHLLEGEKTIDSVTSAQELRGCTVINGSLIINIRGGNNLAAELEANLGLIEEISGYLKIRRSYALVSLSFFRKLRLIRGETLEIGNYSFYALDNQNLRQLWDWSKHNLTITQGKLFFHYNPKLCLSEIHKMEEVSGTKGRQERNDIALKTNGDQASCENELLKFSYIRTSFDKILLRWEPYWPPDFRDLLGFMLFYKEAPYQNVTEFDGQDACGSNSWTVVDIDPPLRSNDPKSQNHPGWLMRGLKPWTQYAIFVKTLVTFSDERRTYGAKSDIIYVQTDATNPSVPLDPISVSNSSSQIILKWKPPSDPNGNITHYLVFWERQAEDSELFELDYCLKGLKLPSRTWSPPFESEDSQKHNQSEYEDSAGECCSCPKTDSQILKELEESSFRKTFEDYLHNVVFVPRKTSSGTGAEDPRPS
# T3 sequence (P06213 763-1382 limits assumed): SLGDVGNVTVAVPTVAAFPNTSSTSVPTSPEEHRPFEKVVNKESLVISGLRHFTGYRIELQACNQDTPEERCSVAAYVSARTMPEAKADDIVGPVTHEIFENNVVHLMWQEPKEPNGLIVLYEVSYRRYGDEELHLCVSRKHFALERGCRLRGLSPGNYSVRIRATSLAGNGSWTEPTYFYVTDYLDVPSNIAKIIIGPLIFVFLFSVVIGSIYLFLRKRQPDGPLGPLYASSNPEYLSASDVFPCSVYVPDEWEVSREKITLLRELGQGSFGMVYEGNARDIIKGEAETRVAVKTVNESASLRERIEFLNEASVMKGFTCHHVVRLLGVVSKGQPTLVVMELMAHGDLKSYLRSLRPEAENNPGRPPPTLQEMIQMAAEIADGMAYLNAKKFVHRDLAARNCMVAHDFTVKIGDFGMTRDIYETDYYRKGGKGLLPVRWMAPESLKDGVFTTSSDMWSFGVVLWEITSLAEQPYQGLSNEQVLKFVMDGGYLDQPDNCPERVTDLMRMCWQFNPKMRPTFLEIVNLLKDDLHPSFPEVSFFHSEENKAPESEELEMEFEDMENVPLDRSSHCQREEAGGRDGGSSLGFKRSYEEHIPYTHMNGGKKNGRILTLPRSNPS
# T2 sequence (P53350 whole entry): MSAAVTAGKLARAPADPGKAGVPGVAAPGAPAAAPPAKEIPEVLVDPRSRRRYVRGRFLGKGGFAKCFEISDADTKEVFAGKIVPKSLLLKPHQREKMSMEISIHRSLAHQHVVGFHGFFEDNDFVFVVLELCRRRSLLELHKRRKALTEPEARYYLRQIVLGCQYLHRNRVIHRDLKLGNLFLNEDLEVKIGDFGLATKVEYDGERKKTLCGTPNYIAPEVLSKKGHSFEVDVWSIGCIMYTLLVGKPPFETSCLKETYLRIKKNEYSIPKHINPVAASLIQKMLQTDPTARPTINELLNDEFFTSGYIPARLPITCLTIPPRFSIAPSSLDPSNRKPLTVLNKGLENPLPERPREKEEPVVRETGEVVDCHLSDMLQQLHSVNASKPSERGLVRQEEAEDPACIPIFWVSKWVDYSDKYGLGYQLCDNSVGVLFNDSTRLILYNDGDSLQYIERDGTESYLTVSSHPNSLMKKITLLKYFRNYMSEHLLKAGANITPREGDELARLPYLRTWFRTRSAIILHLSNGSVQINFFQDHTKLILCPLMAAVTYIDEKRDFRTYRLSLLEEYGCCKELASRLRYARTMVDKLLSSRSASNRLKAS
pIC50 [1],pIC50 [2],pIC50 (Insulin receptor [3]),pIC50 [4],inhibition [5] [%],inhibition [6] [%],inhibition (Insulin receptor [7]) [%],inhibition [8],Structure (SMILES),pIC50 (HUVEC),GI50 (IGROV-1) [nM],GI50 (CAKI-1) [nM],GI50 (UACC-257) [nM],Activity (NCI60)
7.28,5.14,< 4.00,6.54,,,,,CCOc1ccc(Nc2ncc3c(n2)-c2ccc(OC)cc2NC(=O)C3)cc1,5.96,230,390,55000,Active
,,,,< 30,< 30,< 30,,O=C1Cc2cnc3ncnn3c2-c2ccccc2N1,,,,,Active
7.96,6.44,< 4.00,6.37,,,,,COc1ccc2c(c1)NC(=O)Cc1cnc(Nc3ccc(O)c(Cl)c3)nc1-2,5.92,,,,Active
7.02,4.33,4.00,,,,,,COc1ccc(Nc2ncc3c(n2)-c2ccccc2NC(=O)C3)cc1,,410,510,61000,Active
7.10,< 4.00,< 4.00,,,,,,O=C1Cc2cnc(Nc3ccc(O)cc3)nc2-c2ccccc2N1,,3000,2600,> 100000,Active
5.70,< 4.00,< 4.00,,,,,,CCOc1ccc(Nc2ncc3c(n2)-c2ncccc2NC(=O)C3)cc1,,,,,Active
7.55,6.12,< 4.00,,,,,,COc1ccc2c(c1)NC(=O)Cc1cnc(Nc3ccc(O)cc3)nc1-2,,,,,Active
6.72,5.60,< 4.00,,,,,,COc1ccc(Nc2ncc3c(n2)-c2cnccc2NC(=O)C3)cc1,,,,,Active
6.20,< 4.00,< 4.00,,,,,,O=C1Cc2cnc3cc(-c4ccccc4)nn3c2-c2ccccc2N1,,,,,Active
7.00,5.77,< 4.00,4.73,,,,,CCOc1ccc(Nc2ncc3c(n2)-c2cnccc2NC(=O)C3)cc1,,400,160,> 100000,Active
7.46,5.03,4.08,5.02,,,,,O=C1Cc2cnc(Nc3ccc(O)c(Cl)c3)nc2-c2ccccc2N1,,,4700,39000,Active
6.85,< 4.00,< 4.00,,,,,,O=C1Cc2cnc(Nc3ccccc3)nc2-c2ccccc2N1,,,,,Active
5.59,< 4.00,< 4.00,,,,,,O=C1Cc2cnc(Nc3cccc(O)c3)nc2-c2ncccc2N1,,,,,Active
< 4.00,< 4.00,< 4.00,,,,,,COc1ccc2c(c1)NC(=O)Cc1cc3c(=O)[nH]c(=O)[nH]c3nc1-2,,,,,Active
5.74,4.77,4.96,,,,,,COc1ccc2c(c1)NC(=O)Cc1cnc3cc(-c4ccccc4)nn3c1-2,,,,,Active
< 4.00,< 4.00,< 4.00,,,,,,Cn1c(=O)c2cc3c(nc2n(C)c1=O)-c1ccccc1NC(=O)C3,,,,,Active
< 4.00,< 4.00,< 4.00,,,,,,COc1ccc2c(c1)NC(=O)Cc1cnc3ncnn3c1-2,,,,,Active
7.14,5.24,4.62,5.62,,,,,COc1ccc(Nc2ncc3c(n2)-c2ccccc2NC(=O)C3)cc1O,,250,150,19000,Active
6.72,< 4.00,< 4.00,,,,,,O=C1Cc2cnc(Nc3ccc(Cl)cc3)nc2-c2ccccc2N1,,,,,Active
5.82,< 4.00,< 4.00,,,,,,COc1ccc(Nc2ncc3c(n2)-c2ncccc2NC(=O)C3)cc1,,,,,Active
6.85,5.64,< 4.00,,,,,,O=C1Cc2cnc(Nc3cccc(O)c3)nc2-c2cnccc2N1,,,,,Active
7.29,4.72,< 4.00,5.80,,,,,O=C1Cc2cnc(Nc3cccc(O)c3)nc2-c2ccccc2N1,,,,,Active
6.89,< 4.00,< 4.00,,,,,,CCOc1ccc(Nc2ncc3c(n2)-c2ccccc2NC(=O)C3)cc1,,380,750,27000,Active
7.06,5.85,< 4.00,,,,,inactive,O=C1Cc2cnc(Nc3ccc(O)c(Cl)c3)nc2-c2cnccc2N1,,,,,Active
< 4.00,< 4.00,< 4.00,,,,,,COc1ccc2c(c1)NC(=O)Cc1cc3c(=O)n(C)c(=O)n(C)c3nc1-2,,,,,Active
< 4.00,< 4.00,< 4.00,,,,,,Cn1c(=O)c2cc3c(nc2n(C)c1=O)-c1cnccc1NC(=O)C3,,,,,Active
